Measurements published in ChEMBL document CHEMBL4138104, “Indole carboxylic acid esters of melampomagnolide B are potent anticancer agents against both hematological and solid tumor cells” (Eur J Med Chem, 2017).

Tests used:
Format in all cases: functional
SF-295 = assay: Growth inhibition of human SF295 cells incubated for 48 hrs by sulforhodamine B assay; settings: SF-295, 48 h
Procedure, shortened: (§1)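 NCI-60 screen. Compounds were dosed at five concentrations spanning 10^-4 to 10^-8 M for 48 h at 37 °C. Cells were TCA-fixed, stained with 0.4% SRB and read at 515 nm against time-zero and vehicle controls. GI50 is the concentration giving a 50% reduction in net protein increase.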

SK-OV-3 = assay: Growth inhibition of human SKOV3 cells incubated for 48 hrs by sulforhodamine B assay; settings: SK-OV-3, 48 h; procedure, shortened: as §1
K562 = assay: Growth inhibition of human K562 cells incubated for 48 hrs by sulforhodamine B assay; settings: K562, 48 h; procedure, shortened: as §1
SN12C = assay: Growth inhibition of human SN12C cells incubated for 48 hrs by sulforhodamine B assay; procedure, shortened: as §1
HL-60(TB) = assay: Growth inhibition of human HL-60(TB) cells incubated for 48 hrs by sulforhodamine B assay; settings: HL-60, 48 h
Procedure, shortened: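 Performed at NCI's 60-line screen. Cells grown in RPMI with 5% FBS and 2 mM L-glutamine, plated 5,000–40,000 cells/well and incubated 24 h at 37 °C before compound addition. DMSO stocks were diluted in medium with gentamicin, and five concentrations spanning 10^-4 to 10^-8 M were tested. Exposure was 48 h. Cells were fixed with TCA, stained with SRB, and read at 515 nm. GI50 taken from log dose-response curves as 50% reduction in net protein increase versus control.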

[1] = Cytotoxicity against human M9-ENL1 cells assessed as reduction in cell viability by trypan blue staining-based assay
Procedure, shortened: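 M9-ENL1 AML cells (MLL-ENL-transduced human blood cells) plated at 10^6 cells/mL in alpha-MEM with 5% human plasma, 20% FBS, SCF, IL-3, IL-7 and FLT3. Drug diluted from DMSO stock into PBS, final DMSO ≤0.5%. After 24 h exposure, dead cells assessed by trypan blue and by flow cytometry (Annexin V/PI or Annexin V/7-AAD). Viability normalized to vehicle; EC50 from dose-response curves; triplicate.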

A549 = assay: Growth inhibition of human A549/ATCC cells incubated for 48 hrs by sulforhodamine B assay; settings: A549, 48 h; procedure, shortened: as §1
SK-MEL-28 = assay: Growth inhibition of human SK-MEL-28 cells incubated for 48 hrs by sulforhodamine B assay; settings: SK-MEL-28, 48 h; procedure, shortened: as §1
SNB-19 = assay: Growth inhibition of human SNB19 cells incubated for 48 hrs by sulforhodamine B assay; settings: SNB-19, 48 h
Procedure, shortened: (§2)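 NCI-60 screen run at NCI. Cells grown in RPMI medium with 5% FBS and 2 mM L-glutamine, plated at 5,000–40,000 cells/well, and preincubated 24 h at 37 °C. Time-zero plates were TCA-fixed. Compounds came from DMSO stocks and were tested at five concentrations from 10^-4 to 10^-8 M for 48 h. Cells were then TCA-fixed, stained with 0.4% SRB, and OD read at 515 nm. GI50 is the concentration giving a 50% reduction in net protein increase versus control.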

NCI-H322M = assay: Growth inhibition of human NCI-H322M cells incubated for 48 hrs by sulforhodamine B assay; procedure, shortened: as §1
SF-539 = assay: Growth inhibition of human SF539 cells incubated for 48 hrs by sulforhodamine B assay; settings: SF-539, 48 h; procedure, shortened: as §1
RPMI-8226 = assay: Growth inhibition of human RPMI8226 cells incubated for 48 hrs by sulforhodamine B assay; settings: RPMI-8226, 48 h; procedure, shortened: as §1
NCI-H226 = assay: Growth inhibition of human NCI-H226 cells incubated for 48 hrs by sulforhodamine B assay; settings: NCI-H226, 48 h; procedure, shortened: as §1
NCI/ADR-RES = assay: Growth inhibition of human NCI/ADR-RES cells incubated for 48 hrs by sulforhodamine B assay; procedure, shortened: as §1
UO-31 = assay: Growth inhibition of human UO31 cells incubated for 48 hrs by sulforhodamine B assay; settings: UO-31, 48 h; procedure, shortened: as §2
CCRF-CEM = assay: Growth inhibition of human CCRF-CEM cells incubated for 48 hrs by sulforhodamine B assay; procedure, shortened: as §1
HT-29 = assay: Growth inhibition of human HT-29 cells incubated for 48 hrs by sulforhodamine B assay; settings: HT-29, 48 h; procedure, shortened: as §1
LOX IMVI = assay: Growth inhibition of human LOXIMVI cells incubated for 48 hrs by sulforhodamine B assay; procedure, shortened: as §1
NCI-H522 = assay: Growth inhibition of human NCI-H522 cells incubated for 48 hrs by sulforhodamine B assay; settings: NCI-H522, 48 h; procedure, shortened: as §1
RXF 393 = assay: Growth inhibition of human RXF393 cells incubated for 48 hrs by sulforhodamine B assay; settings: RXF 393, 48 h; procedure, shortened: as §1
Malme-3M = assay: Growth inhibition of human MALME-3M cells incubated for 48 hrs by sulforhodamine B assay; procedure, shortened: as §1
NCI-H460 = assay: Growth inhibition of human NCI-H460 cells incubated for 48 hrs by sulforhodamine B assay; settings: NCI-H460, 48 h; procedure, shortened: as §1
HCT-116 = assay: Growth inhibition of human HCT116 cells incubated for 48 hrs by sulforhodamine B assay; settings: HCT-116, 48 h; procedure, shortened: as §1
A498 = assay: Growth inhibition of human A498 cells incubated for 48 hrs by sulforhodamine B assay; settings: A498, 48 h; procedure, shortened: as §1
MOLT-4 = assay: Growth inhibition of human MOLT4 cells incubated for 48 hrs by sulforhodamine B assay; settings: MOLT-4, 48 h; procedure, shortened: as §1
HCT-15 = assay: Growth inhibition of human HCT15 cells incubated for 48 hrs by sulforhodamine B assay; settings: HCT-15, 48 h; procedure, shortened: as §1
HCC 2998 = assay: Growth inhibition of human HCC2998 cells incubated for 48 hrs by sulforhodamine B assay; settings: HCC 2998, 48 h; procedure, shortened: as §1
UACC-257 = assay: Growth inhibition of human UACC257 cells incubated for 48 hrs by sulforhodamine B assay; settings: UACC-257, 48 h; procedure, shortened: as §2
UACC-62 = assay: Growth inhibition of human UACC62 cells incubated for 48 hrs by sulforhodamine B assay; settings: UACC-62, 48 h; procedure, shortened: as §2
OVCAR-8 = assay: Growth inhibition of human OVCAR8 cells incubated for 48 hrs by sulforhodamine B assay; settings: OVCAR-8, 48 h; procedure, shortened: as §1
HOP-92 = assay: Growth inhibition of human HOP92 cells incubated for 48 hrs by sulforhodamine B assay; settings: HOP-92, 48 h; procedure, shortened: as §1
SF-268 = assay: Growth inhibition of human SF268 cells incubated for 48 hrs by sulforhodamine B assay; settings: SF-268, 48 h; procedure, shortened: as §1
NCI-H23 = assay: Growth inhibition of human NCI-H23 cells incubated for 48 hrs by sulforhodamine B assay; settings: NCI-H23, 48 h; procedure, shortened: as §1
OVCAR-5 = assay: Growth inhibition of human OVCAR5 cells incubated for 48 hrs by sulforhodamine B assay; settings: OVCAR-5, 48 h; procedure, shortened: as §1
KM12 = assay: Growth inhibition of human KM12 cells incubated for 48 hrs by sulforhodamine B assay; settings: KM12, 48 h; procedure, shortened: as §1
MCF7 = assay: Growth inhibition of human MCF7 cells incubated for 48 hrs by sulforhodamine B assay; settings: MCF7, 48 h; procedure, shortened: as §1
U-251 = assay: Growth inhibition of human U251 cells incubated for 48 hrs by sulforhodamine B assay; settings: U-251, 48 h; procedure, shortened: as §2

Compound | GI50 (SF-295) | GI50 (SK-OV-3) | GI50 (K562) | GI50 (SN12C) | GI50 (HL-60(TB)) | EC50 [1] | GI50 (A549) | GI50 (SK-MEL-28) | GI50 (SNB-19) | GI50 (NCI-H322M) | GI50 (SF-539) | GI50 (RPMI-8226) | GI50 (NCI-H226) | GI50 (NCI/ADR-RES) | GI50 (UO-31) | GI50 (CCRF-CEM) | GI50 (HT-29) | GI50 (LOX IMVI) | GI50 (NCI-H522) | GI50 (RXF 393) | other results
C=C1C(=O)O[C@@H]2[C@H]3O[C@]3(C)CC/C=C(/COC(=O)c3cn(C)c4ccccc34)CC[C@@H]12 | 2410 nM | 4330 nM | 400 nM | 710 nM | 1540 nM | 7200 nM | 1820 nM | 1550 nM | 1590 nM | 3010 nM | 740 nM | 210 nM | 1480 nM | 2150 nM | 770 nM | 210 nM | 520 nM | 220 nM | 390 nM | 580 nM | GI50 (Malme-3M): 1620 nM; GI50 (NCI-H460): 1730 nM; GI50 (HCT-116): 1020 nM; GI50 (A498): 1590 nM; GI50 (MOLT-4): 570 nM; GI50 (HCT-15): 530 nM; GI50 (HCC 2998): 1810 nM; GI50 (UACC-257): 1320 nM; GI50 (UACC-62): 1260 nM; GI50 (OVCAR-8): 800 nM; GI50 (HOP-92): 360 nM; GI50 (SF-268): 1300 nM; GI50 (NCI-H23): 1930 nM; GI50 (OVCAR-5): 1560 nM; GI50 (KM12): 1830 nM; GI50 (MCF7): 400 nM; GI50 (U-251): 1420 nM
C=C1C(=O)O[C@@H]2[C@H]3O[C@]3(C)CC/C=C(/COC(=O)c3cc4ccccc4s3)CC[C@@H]12 | 3330 nM | 13900 nM | 810 nM | 2060 nM | 1890 nM | 2700 nM | 2040 nM | 1760 nM | 2090 nM | 1980 nM | 1600 nM | 560 nM | 2000 nM | 2140 nM | 1400 nM | 400 nM | 490 nM | 200 nM | 980 nM | 1230 nM | GI50 (Malme-3M): 1820 nM; GI50 (NCI-H460): 2210 nM; GI50 (HCT-116): 590 nM; GI50 (A498): 10100 nM; GI50 (MOLT-4): 1880 nM; GI50 (HCT-15): 400 nM; GI50 (HCC 2998): 1750 nM; GI50 (UACC-257): 1770 nM; GI50 (UACC-62): 1850 nM; GI50 (OVCAR-8): 1800 nM; GI50 (HOP-92): 1680 nM; GI50 (SF-268): 1540 nM; GI50 (NCI-H23): 1740 nM; GI50 (OVCAR-5): 2020 nM; GI50 (KM12): 1780 nM; GI50 (MCF7): 380 nM; GI50 (U-251): 1520 nM
C=C1C(=O)O[C@@H]2C3O[C@]3(C)CC/C=C(\C)CC[C@@H]12 (stereo partly drawn) | 28900 nM | 54700 nM | 22600 nM | 22800 nM | 5710 nM | 5500 nM | 91800 nM | 21000 nM | 70900 nM | 21700 nM | 18900 nM | 8200 nM | 20500 nM | 15000 nM | 41900 nM | 9160 nM | 23500 nM | 8240 nM | 5470 nM | 12200 nM | GI50 (Malme-3M): 13800 nM; GI50 (NCI-H460): 18800 nM; GI50 (HCT-116): 10800 nM; GI50 (A498): 7040 nM; GI50 (MOLT-4): 14300 nM; GI50 (HCT-15): 10200 nM; GI50 (HCC 2998): 24100 nM; GI50 (UACC-257): 14400 nM; GI50 (UACC-62): 16800 nM; GI50 (OVCAR-8): 17100 nM; GI50 (HOP-92): 13500 nM; GI50 (SF-268): 25100 nM; GI50 (NCI-H23): 20200 nM; GI50 (OVCAR-5): 34100 nM; GI50 (KM12): 16200 nM; GI50 (MCF7): 16400 nM; GI50 (U-251): 41500 nM
C=C1C(=O)O[C@@H]2[C@H]3O[C@]3(C)CC/C=C(/COC(=O)c3cc4ccccc4[nH]3)CC[C@@H]12 | 1710 nM | 1650 nM | 320 nM | 1740 nM | 540 nM | 1100 nM | 2060 nM | 1290 nM | 1600 nM | 1680 nM | 1320 nM | 260 nM | 1470 nM | 2200 nM | 880 nM | 280 nM | 270 nM | 180 nM | 750 nM | 1070 nM | GI50 (Malme-3M): 1560 nM; GI50 (NCI-H460): 1730 nM; GI50 (HCT-116): 190 nM; GI50 (A498): 1740 nM; GI50 (MOLT-4): 1510 nM; GI50 (HCT-15): 210 nM; GI50 (HCC 2998): 2140 nM; GI50 (UACC-257): 1610 nM; GI50 (UACC-62): 1470 nM; GI50 (OVCAR-8): 1990 nM; GI50 (HOP-92): 480 nM; GI50 (SF-268): 1590 nM; GI50 (NCI-H23): 1690 nM; GI50 (OVCAR-5): 1140 nM; GI50 (KM12): 2050 nM; GI50 (MCF7): 300 nM; GI50 (U-251): 1890 nM
